# Measurements reported in ChEMBL document CHEMBL1150348, “Design and synthesis of FAJANU: a de novo C(2) symmetric cyclopeptide family” (2008).
# Where a SMILES comes first, the peptide text is derived from it. Bridges are numbered along the chain shown (N, C = ends). Roman numbers before positions name the chains, in order. [ ]: non-standard residue; d: D form. The star is where a group is joined. Quinoxaline2carbonyl = O=C(c1cnc2ccccc2n1)*; Quinaldoyl(3-OH) = O=C(c1nc2ccccc2cc1O)*; Quinaldoyl = O=C(c1ccc2ccccc2n1)*; NMeF = CN[C@@H](Cc1ccccc1)C(=O)O; NMeL = CN[C@@H](CC(C)C)C(=O)O; X1 = O=C(c1cc(=O)c2ccccc2o1)*; NMeA = CN[C@@H](C)C(=O)O; Orn = NCCC[C@H](N)C(=O)O; Dap = NC[C@H](N)C(=O)O; Sar = CNCC(=O)O
# Experiments:
# Assay type in all cases: functional
# HT-29 = assay: Cytotoxicity against human HT29 cells after 72 hrs by SRB assay; details: HT-29, 72 h
# Outline: (§1)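 SRB colorimetric growth assay: cells seeded at 5 × 10^3 cells/well in RPMI, grown drug-free 18 h to attach, then samples added (dissolved in DMSO–H2O 3:7) for 72 h exposure. Fixed with cold 50% TCA 60 min at 4 °C, stained with 0.4% SRB in 1% acetic acid 10 min at room temperature, washed, bound dye solubilized in Tris, absorbance read at 490 nm; GI50 derived.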
# A549 = assay: Cytotoxicity against human A549 cells after 72 hrs by SRB assay; details: A549, 72 h; outline: as §1
# MDA-MB-231 = assay: Cytotoxicity against human MDA-MB-231 cells after 72 hrs by SRB assay; details: MDA-MB-231, 72 h; outline: as §1
Structure (SMILES),GI50 (HT-29) [nM],GI50 (A549) [nM],GI50 (MDA-MB-231) [nM]
CC(C)C[C@@H](C(=O)N[C@H]1CNC(=O)[C@H](Cc2ccccc2)N(C)C(=O)[C@H](CC(C)C)N(C)C(=O)[C@@H](NC(=O)[C@H](CC(C)C)N(C)C)CNC(=O)[C@H](Cc2ccccc2)N(C)C(=O)[C@H](CC(C)C)N(C)C1=O)N(C)C,650,2860,710
CC(C)C[C@@H](C(=O)N[C@H]1COC(=O)[C@H](Cc2ccccc2)N(C)C(=O)[C@H](CC(C)C)N(C)C(=O)[C@@H](NC(=O)[C@H](CC(C)C)N(C)C)COC(=O)[C@H](Cc2ccccc2)N(C)C(=O)[C@H](CC(C)C)N(C)C1=O)N(C)C,640,2900,1230
"CC(C)C[C@H]1C(=O)NCCCC[C@H](NC(=O)c2ccc3ccccc3n2)C(=O)N(C)[C@@H](CC(C)C)C(=O)N(C)CC(=O)N(C)[C@@H](CC(C)C)C(=O)NCCCC[C@H](NC(=O)c2ccc3ccccc3n2)C(=O)N(C)[C@@H](CC(C)C)C(=O)N(C)CC(=O)N1C (I: Quinaldoyl-K[NMeL][Sar][NMeL] / II: Quinaldoyl-K[NMeL][Sar][NMeL]; amide I:1-II:C, I:C-II:1)",,3940,
"CC(C)C[C@H]1C(=O)NC[C@H](NC(=O)c2ccc3ccccc3n2)C(=O)N(C)[C@@H](CC(C)C)C(=O)NCC(=O)N(C)[C@@H](CC(C)C)C(=O)NC[C@H](NC(=O)c2ccc3ccccc3n2)C(=O)N(C)[C@@H](CC(C)C)C(=O)NCC(=O)N1C (I: Quinaldoyl-[Dap][NMeL]G[NMeL] / II: Quinaldoyl-[Dap][NMeL]G[NMeL]; amide I:1-II:C, I:C-II:1)",620,1180,550
"CC(C)C[C@H]1C(=O)N(C)CC(=O)N(C)[C@@H](C)C(=O)NC[C@H](NC(=O)c2ccc3ccccc3n2)C(=O)N(C)[C@@H](CC(C)C)C(=O)N(C)CC(=O)N(C)[C@@H](C)C(=O)NC[C@H](NC(=O)c2ccc3ccccc3n2)C(=O)N1C (I: Quinaldoyl-[Dap][NMeL][Sar][NMeA] / II: Quinaldoyl-[Dap][NMeL][Sar][NMeA]; amide I:1-II:C, I:C-II:1)",3530,,5340
"CC(C)C[C@H]1C(=O)N(C)CC(=O)N(C)[C@@H](Cc2ccccc2)C(=O)NC[C@H](NC(=O)c2ccc3ccccc3n2)C(=O)N(C)[C@@H](CC(C)C)C(=O)N(C)CC(=O)N(C)[C@@H](Cc2ccccc2)C(=O)NC[C@H](NC(=O)c2ccc3ccccc3n2)C(=O)N1C (I: Quinaldoyl-[Dap][NMeL][Sar][NMeF] / II: Quinaldoyl-[Dap][NMeL][Sar][NMeF]; amide I:1-II:C, I:C-II:1)",4080,4160,
CC(C)C[C@H]1C(=O)NC[C@H](NC(=O)c2ccc3ccccc3n2)C(=O)N(C)[C@@H](CC(C)C)C(=O)N(C)CC(=O)N(C)[C@@H](CC(C)C)C(=O)OC[C@H](NC(=O)c2ccc3ccccc3n2)C(=O)N(C)[C@@H](CC(C)C)C(=O)N(C)CC(=O)N1C (I: Quinaldoyl-[Dap][NMeL][Sar][NMeL] / II: Quinaldoyl-S[NMeL][Sar][NMeL]; amide I:1-II:C; ester I:C-II:1),1230,2760,1160
"CC(C)C[C@H]1C(=O)NC[C@H](NC(=O)c2ccc3ccccc3n2)C(=O)N(C)[C@@H](CC(C)C)C(=O)N(C)CC(=O)N(C)[C@@H](CC(C)C)C(=O)NC[C@H](NC(=O)c2ccc3ccccc3n2)C(=O)N(C)[C@@H](CC(C)C)C(=O)N(C)CC(=O)N1C (I: Quinaldoyl-[Dap][NMeL][Sar][NMeL] / II: Quinaldoyl-[Dap][NMeL][Sar][NMeL]; amide I:1-II:C, I:C-II:1)",500,570,640
"CC(C)C[C@H]1C(=O)NCCC[C@H](NC(=O)c2ccc3ccccc3n2)C(=O)N(C)[C@@H](CC(C)C)C(=O)N(C)CC(=O)N(C)[C@@H](CC(C)C)C(=O)NCCC[C@H](NC(=O)c2ccc3ccccc3n2)C(=O)N(C)[C@@H](CC(C)C)C(=O)N(C)CC(=O)N1C (I: Quinaldoyl-[Orn][NMeL][Sar][NMeL] / II: Quinaldoyl-[Orn][NMeL][Sar][NMeL]; amide I:1-II:C, I:C-II:1)",2440,2940,5800
"CC(C)C[C@H]1C(=O)NC[C@H](NC(=O)c2cnc3ccccc3n2)C(=O)N(C)[C@@H](CC(C)C)C(=O)N(C)CC(=O)N(C)[C@@H](CC(C)C)C(=O)NC[C@H](NC(=O)c2cnc3ccccc3n2)C(=O)N(C)[C@@H](CC(C)C)C(=O)N(C)CC(=O)N1C (I: Quinoxaline2carbonyl-[Dap][NMeL][Sar][NMeL] / II: Quinoxaline2carbonyl-[Dap][NMeL][Sar][NMeL]; amide I:1-II:C, I:C-II:1)",1230,1410,1670
"CC(C)C[C@H]1C(=O)NC[C@H](NC(=O)c2cc(=O)c3ccccc3o2)C(=O)N(C)[C@@H](CC(C)C)C(=O)N(C)CC(=O)N(C)[C@@H](CC(C)C)C(=O)NC[C@H](NC(=O)c2cc(=O)c3ccccc3o2)C(=O)N(C)[C@@H](CC(C)C)C(=O)N(C)CC(=O)N1C (I: X1-[Dap][NMeL][Sar][NMeL] / II: X1-[Dap][NMeL][Sar][NMeL]; amide I:1-II:C, I:C-II:1)",2910,,2310
"CC(C)C[C@H]1C(=O)NC[C@H](NC(=O)c2nc3ccccc3cc2O)C(=O)N(C)[C@@H](CC(C)C)C(=O)N(C)CC(=O)N(C)[C@@H](CC(C)C)C(=O)NC[C@H](NC(=O)c2nc3ccccc3cc2O)C(=O)N(C)[C@@H](CC(C)C)C(=O)N(C)CC(=O)N1C (I: {Quinaldoyl(3-OH)}-[Dap][NMeL][Sar][NMeL] / II: {Quinaldoyl(3-OH)}-[Dap][NMeL][Sar][NMeL]; amide I:1-II:C, I:C-II:1)",3430,2400,
